The source made the active and inactive calls.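 How the source made its calls: active means inhibition above 50% of the malaria lysate aminopeptidase activity; inactive means inhibition of 50% or less.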
Molecular target: Aspartyl aminopeptidase (Plasmodium falciparum (isolate 3D7)) (UniProt Q8I2J3)
Assay: inhibitors of M18 aminopeptidase activity, malaria lysate – cell lysate, fluorescence, malaria cell lysate, powder samples, late-stage follow-up (AID 492975)
Conditions: P. falciparum lysate, H-Glu-NHMec fluorogenic substrate; at 5 µM; stronger effect = higher value
Procedure, shortened: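 System: Plasmodium falciparum cell lysate with native PfM18 aspartyl aminopeptidase. Buffer or medium: Tris-HCl 25 mM, pH 7.5. Also added: 50 µM H-Glu-NHMec. Incubation: compound with lysate 10 min before substrate, then 30 min kinetic read. Technique: Per-minute kinetic AMC fluorescence, ex 370 nm, em 460 nm. Benchmarks: no-compound and no-lysate control wells.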

Sequence of Aspartyl aminopeptidase (Plasmodium falciparum (isolate 3D7)) (Q8I2J3 whole entry, looked up): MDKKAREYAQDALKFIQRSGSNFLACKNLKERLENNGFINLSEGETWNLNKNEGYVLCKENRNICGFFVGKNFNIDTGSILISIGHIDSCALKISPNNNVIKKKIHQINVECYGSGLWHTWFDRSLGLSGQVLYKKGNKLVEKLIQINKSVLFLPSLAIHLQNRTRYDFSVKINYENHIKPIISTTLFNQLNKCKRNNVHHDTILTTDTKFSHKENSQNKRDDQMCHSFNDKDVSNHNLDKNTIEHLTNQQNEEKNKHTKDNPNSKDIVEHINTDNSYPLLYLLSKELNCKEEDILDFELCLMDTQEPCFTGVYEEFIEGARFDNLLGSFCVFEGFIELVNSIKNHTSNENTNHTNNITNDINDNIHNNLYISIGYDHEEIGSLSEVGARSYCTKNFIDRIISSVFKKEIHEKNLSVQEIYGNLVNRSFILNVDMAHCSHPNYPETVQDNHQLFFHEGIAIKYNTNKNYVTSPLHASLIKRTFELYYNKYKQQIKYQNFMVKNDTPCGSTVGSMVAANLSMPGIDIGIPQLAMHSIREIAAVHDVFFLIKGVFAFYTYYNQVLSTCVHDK

Row | Structure (SMILES) | inhibition
1 | Cc1c(Cl)cccc1NC(=O)Nn1cnnc1 | 10% (inactive)
2 | CCN(CC)S(=O)(=O)c1ccc(C(=O)Nn2cnnc2)cc1 | 31% (inactive)
3 | Oc1ccc(-c2csc(-c3cccnc3)n2)cc1O | 99%
4 | CN1CCc2cccc3c2[C@@H]1Cc1ccc(O)c(O)c1-3 | 84%
5 | CCc1ccccc1NC(=S)Nn1cnnc1 | 14% (inactive)
6 | Oc1ccc(-c2csc(-c3ccccc3)n2)cc1O | 94%
7 | O=C(CSc1ncn[nH]1)OCN1C(=O)c2ccccc2C1=O | 49% (inactive)
8 | COc1ccc(Cl)cc1NC(=O)Nn1cnnc1 | 21% (inactive)
9 | COC(=O)CN(n1cnnc1)S(=O)(=O)c1ccccc1 | 0% (inactive)
10 | Cc1ccc(NC(=S)Nn2cnnc2)c(C)c1 | 7% (inactive)
11 | Cc1cc(C)cc(C(=O)n2cnnc2N)c1 | 11% (inactive)
12 | O=c1[nH]c(CSc2ncn[nH]2)nc2ccccc12 | 15% (inactive)
13 | COc1ccc(C(=O)n2cnnc2N)cc1 | 12% (inactive)
14 | O=c1c(O)c(-c2ccc(O)c(O)c2)oc2cc(O)cc(O)c12 | 80%
15 | Br/C(C=Nn1cnnc1)=C\c1ccccc1 | 14% (inactive)
16 | COc1ccc(NC(=O)NNC(=O)CCc2ccc(O)c(O)c2)cc1OC | 86%
17 | O=[N+]([O-])c1cc([N+](=O)[O-])c2cccnc2c1Oc1ccccc1O | 85%
18 | O=C(Nn1cnnc1)c1ccccc1-c1ccccc1 | 10% (inactive)
19 | O=C(Nc1cccc(Cl)c1Cl)Nn1cnnc1 | 26% (inactive)
20 | OC(Cn1cnnc1)c1ccccc1 (stereo not given) | 12% (inactive)

Row | Structure (SMILES) | inhibition
21 | COC(=O)CN(n1cnnc1)S(=O)(=O)c1ccc(C)cc1 | 6% (inactive)
22 | Cc1cc(C)n2c(=S)[nH]nc2n1 | 74%
23 | O=C(O)c1cn[nH]c1-n1cnnn1 | 7% (inactive)
24 | O=C(Nc1ccc(Cl)c(Cl)c1)Nn1cnnc1 | 84%
25 | CCC(C)c1ccc(O)c(N)c1 (stereo not given) | 95%
26 | COc1cc(Br)cc(/C=N/c2ncn[nH]2)c1O | 0% (inactive)
27 | COc1cccc2c(SCC(=O)N/N=C/c3ccc(O)c(O)c3)cc(C)nc12 | 80%
28 | O=C(NC(=S)Nn1cnnc1)c1ccccc1Br | 14% (inactive)
29 | Cc1cc(=O)[nH]c(SCC(=O)c2ccc(O)c(O)c2)n1 | 61%
30 | Cc1ccc([N+](=O)[O-])cc1-c1[nH]c(-c2ccc(O)c(O)c2)nc1-c1ccccc1 | 92%
31 | Cc1nc(-c2ccc(O)c(O)c2)cs1 | 95%
32 | CCOC(=O)C1=C(CS(=O)(=O)c2ccc(F)cc2)NC(=O)NC1c1ccc(O)c(O)c1 (stereo not given) | 90%
33 | O=c1[nH]c(=S)[nH]c(O)c1/C=C1\C=c2ccccc2=N1 | 41% (inactive)
34 | O=C(CSc1nn(-c2ccccc2)c(=S)s1)Nn1cnnc1 | 9% (inactive)
35 | COc1cccc(-c2cc(C(=O)Nn3cnnc3)c3ccccc3n2)c1 | 0% (inactive)
36 | Nc1nncn1C(=O)CCCOc1ccc(Cl)cc1Cl | 3% (inactive)
37 | NCCc1ccc(O)c(O)c1 | 70%
38 | CC1(C)CC(=O)c2c(oc3cc(O)c(O)cc23)C1 | 85%
39 | O=S(=O)(Nn1cnnc1)c1ccccc1 | 2% (inactive)
40 | O=C(Nn1cnnc1)c1csc2ccccc12 | 5% (inactive)

Row | Structure (SMILES) | inhibition
41 | Cc1nc2ccccn2c1C(=O)NNC(=O)Nc1ccccc1 | 53%
42 | S=C(Nc1cc(Cl)ccc1Cl)Nn1cnnc1 | 20% (inactive)
43 | O=c1c2c([N+](=O)[O-])cc([N+](=O)[O-])cc2sn1Cc1ccccc1 | 94%
44 | Oc1cc(O)c2c(c1)O[C@H](c1ccc(O)c(O)c1)[C@H](O)C2 | 89%
45 | CC1=NNC(=O)/C1=C\c1cn(-c2ccccc2)nc1-c1ccc(F)cc1 | 68%
46 | O=C(CSc1ncn[nH]1)Nc1nc(-c2ccccc2)ns1 | 12% (inactive)
47 | COc1cc([N+](=O)[O-])ccc1NC(=O)Nn1cnnc1 | 0% (inactive)
48 | O=C(O)CSc1ncn[nH]1 | 66%
49 | Oc1ccc(-c2cn3ccccc3n2)cc1O | 94%
50 | O=C(CSc1nc2ccccc2c(=O)[nH]1)c1ccc(O)c(O)c1 | 79%
51 | Cc1cccc(NC(=S)Nn2cnnc2)c1C | 12% (inactive)
52 | O=C(CNC(=O)c1ccccc1)NCCc1ccc(O)c(O)c1 | 94%
53 | CC(C)n1c(SCC(=O)Nc2nncs2)nnc1-c1ccco1 | 11% (inactive)
54 | Cc1ccc(-n2c(O)c(/C=N/n3cnnc3)c3ccccc3c2=O)cc1 | 12% (inactive)
55 | COc1ccc2nc(C)cc(SCC(=O)N/N=C/c3ccc(O)c(O)c3)c2c1 | 83%
56 | Oc1ccc(/C=C/c2cc(O)cc(O)c2)cc1 | 66%
57 | CC1(C)CC2(CC(c3ccccc3F)c3ccc(O)c(O)c3O2)NC(=S)N1 (stereo not given) | 89%
58 | Cc1ccc(Cl)cc1NC(=S)Nn1cnnc1 | 16% (inactive)
59 | O=C(O)c1ccc(O)c(O)c1 | 94%
60 | O=C(Nc1ccc(Br)cc1Cl)Nn1cnnc1 | 28% (inactive)

Reference: PubChem BioAssay AID492975 (The Scripps Research Institute Molecular Screening Center, 2010)
